MrgX1 agonist: agonists of human MrgX1 receptor; Q96LB2; MrgX1-HEK293 cells, Fluo-4 calcium fluorescence, agonist mode; active compounds read high; B-score at 10 µM; hit rate 0.44% among 310,000;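 active means calcium response B-score plate-corrected fluorescence ratio at least 3 library SD, with starting fluorescence B-score inside 5 SD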
Target sequence (Q96LB2 whole entry, looked up): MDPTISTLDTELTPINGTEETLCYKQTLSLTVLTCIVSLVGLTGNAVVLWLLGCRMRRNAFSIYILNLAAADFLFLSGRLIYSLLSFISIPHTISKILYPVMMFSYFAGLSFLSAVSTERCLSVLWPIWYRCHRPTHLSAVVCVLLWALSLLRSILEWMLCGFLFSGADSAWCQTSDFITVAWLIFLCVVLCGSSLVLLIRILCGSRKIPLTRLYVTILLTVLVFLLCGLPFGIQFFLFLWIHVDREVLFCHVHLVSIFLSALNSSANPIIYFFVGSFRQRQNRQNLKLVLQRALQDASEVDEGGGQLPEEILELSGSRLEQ
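Assay system: stable human MrgX1 HEK293 cell line. Quantity: 15,000 cells per well. Schedule: cells plated overnight, dye loaded 0.5 h 37 °C, 0.5 h room temperature. Detection: Fluo-4 NW calcium-flux fluorescence, kinetic read. Read-out basis: peak-minus-minimum fluorescence over baseline, converted to B scores. Control set: positive and negative control wells on each plate.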
MrgX1 allo act: human MrgX1 positive allosteric modulation, primary screen; Q96LB2; MrgX1-HEK293, Fluo-4 calcium flux, FDSS; active compounds read high; B-score at 10 µM; hit rate 0.63% among 310,000; AID 588675;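 active means plate-corrected calcium response at least 3 library SD above typical, normal starting fluorescence, not activating the receptor alone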;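 further: compound read alongside a low EC10 to EC30 dose of BAM8-22 agonist; peak minus trough fluorescence over baseline measured at the second addition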
RGS4 act: potentiators or activators of RGS4; B-score at 10 µM; HEK293 M3R/inducible RGS4, carbachol calcium flux Fluo4; active compounds read low; AID 463111; hit rate 0.92% among 310,000;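 active means B-score of the integrated calcium signal more than 4 SD below the library mean, with starting fluorescence not abnormally high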;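 further: negative B-score means reduced calcium response which marks RGS4 activation or potentiation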
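Material: M3R-expressing HEK293 line, RGS4 induced by doxycycline | Schedule: Overnight RGS4 induction, 30 min dye load 37 °C, 20 min compound RT | Measured by: Fluo4 fluorescence kinetic imaging of calcium | Read-out: Integrated calcium ratio converted to B score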
MrgX1 antag: antagonists of human MrgX1 receptor. hit rate 1.3% among 310,000. Q96LB2. AID 588676. MRGX1-HEK293 calcium flux, Fluo-4, BAM8-22 antagonism; active compounds read low. B-score at 10 µM;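 active means calcium-response B-score plate-corrected more than 3 library SD below zero, starting fluorescence within 5 deviations, no agonist response on first addition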;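 further: peak minus trough fluorescence over baseline after final BAM8-22 challenge near maximal dose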
RGS4 inh: inhibitors of human RGS4; P49798; HEK293 M3R/RGS4 inducible, Fluo-4 calcium flux; active compounds read high; triggered by carbachol at its EC20; B-score at 10 µM; hit rate 0.45% among 310,000; AID 463165;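 active means B-score, a plate-corrected calcium signal, over three deviations above library mean, with baseline fluorescence within five deviations of library mean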;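 further: RGS4 expression induced by doxycycline in cells with stable M3 receptor; B-score is computed from the integrated fluorescence ratio over baseline after carbachol; higher B-score means a larger calcium signal and so more RGS4 inhibition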
RGS4 block valid: RGS4 inhibitor validation; shares compounds with RGS4 inh; HEK293 M3R/RGS4, carbachol calcium Fluo-4 fluorescence; carbachol added at its EC20; 0 = buffer wells, 100 = carbachol control; calcium response, % at 10 µM; hit rate 65% among 1,700; AID 492999;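 active means duplicate-averaged calcium response above the buffer-only control mean plus 5 SD of those controls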;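 further: integrated fluorescence ratio F max minus min over baseline F0; higher response in RGS4-induced cells means RGS4 inhibition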
M3R Ca ctr: non-induced cell nonspecific activity of RGS4 inhibitors; shares compounds with RGS4 inh; HEK293 M3R non-induced, carbachol calcium Fluo-4; submaximal (EC20) carbachol stimulus; buffer wells 0%, carbachol control wells 100%; activity (percent), % at 10 µM; hit rate 20% among 1,900; call rule not given here;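 further: RGS4 induction absent so cells express M3R without RGS4; higher means more calcium signal and flags a non-specific hit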
RGS4 inh ctr2: second RGS4 inhibitor counter-screen in uninduced cells lacking carbachol; HEK293 M3R/RGS4 non-induced, Fluo-4 calcium, no carbachol; normalised: buffer wells 0%, carbachol wells 100%; shares compounds with RGS4 inh; hit rate 22% among 1,900; calcium response (agonist-mode artifact), % at 10 µM;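 active means duplicate-averaged calcium rise in uninduced cells above buffer wells' mean plus 5 SD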
Numbers without * were called inactive; i = inactive; . = not tested or not shown. Rows were chosen to be rich in hits. Some 3.5% of all compounds tested hit in one or more screens of this group.

SMILES | MrgX1 agonist | MrgX1 allo act | RGS4 act | MrgX1 antag | RGS4 inh | RGS4 block valid | M3R Ca ctr | RGS4 inh ctr2
CSc1cccc(N=C2C(=O)Nc3ccccc32)c1 | 32.5* | i | i | i | 15.8* | 24.5%* | i | 7.5%*
O=c1[nH][nH]c(-c2ccccc2O)c1C(C[N+](=O)[O-])c1ccccc1 (configuration not stated) | i | i | i | i | i | i | i | i
CCc1cccc(NC(=O)C2CCN(S(=O)(=O)c3ccc4[nH]c(=O)ccc4c3)CC2)c1 | i | i | i | i | i | . | . | .
CCOc1ncccc1C(=O)OCC(=O)Nc1ccc2c(c1)OCO2 | i | i | i | i | i | . | . | .
O=C(/C=C/c1cccc(O)c1)c1ccc(N2CCOCC2)cc1 | i | i | i | i | i | . | . | .
COc1ccc(-n2ncc(C(C)NS(=O)(=O)c3cccs3)c2C)cc1 (configuration not stated) | i | i | i | i | i | . | . | .
Cc1ccccc1N1CCN(C(=O)CN2C(=O)c3ccccc3C2=O)CC1 | i | i | i | i | i | . | . | .
COc1cc(C(C[N+](=O)[O-])c2c(N)n(C)c(=O)n(C)c2=O)ccc1O (configuration not stated) | i | i | i | i | 5.25* | 19.5%* | i | 8.0%*
CCCC12CN3CCN(CC(C3)/C1=N\NC(=O)c1ccc(C(C)(C)C)cc1)C2 | i | i | i | i | i | . | . | .
OCC1(CCc2ccccc2)CCN(C/C=C/c2ccccc2)CC1 | i | i | i | i | i | . | . | .
Cc1cc(C)n(CC(O)Cn2c3ccc(Br)cc3c3cc(Br)ccc32)c(=O)n1 (configuration not stated) | i | i | i | i | 7.79* | 27.0%* | i | i
O=C1C=CC(O)(c2cc(=O)c3c(O)cc(O)cc3o2)C=C1 | i | i | i | i | 26.2* | 78.5%* | 30.5%* | i
COc1ccc(S(=O)(=O)NCCC(=O)NCc2ccccc2)cc1 | i | i | i | i | i | i | i | i
Cc1cccc2sc(NNC(=O)c3ccc(S(=O)(=O)N4CCCC(C)C4)cc3)nc12 (configuration not stated) | i | i | i | i | i | i | i | i
CC(CN1CCCCC1)OC(=O)/C=C/c1ccccc1 (configuration not stated) | i | i | i | i | i | . | . | .
Nc1c(C(=O)Nc2ccc3c(c2)OCCO3)nnn1Cc1cccc(F)c1 | i | i | i | i | i | . | . | .
Cc1ccccc1Nc1cc2ccccc2c(=O)[nH]1 | i | i | i | i | i | . | . | .
O=C(COC(=O)C12CC3CC(CC(O)(C3)C1)C2)Nc1ccccc1OC(F)F | i | i | i | i | i | . | . | .
N/C(=N\OC(=O)c1ccc(Cl)c(Cl)c1)c1cccnc1 | i | i | i | i | i | . | . | .
O=C(O)c1cc2ccccc2n1-c1ccccc1 | i | i | i | i | i | . | . | .
c1coc(C2=Nc3cccc4cccc(c34)N2)c1 | i | i | i | i | 12.7* | 29.5%* | i | i
O=C(/C=C\Nc1ccc2c(c1)OCO2)c1ccc(Cl)s1 | i | i | i | i | i | . | . | .
Cc1sc2nc(CN(Cc3cccs3)C(=O)NC3CCCCC3)[nH]c(=O)c2c1C | i | i | i | i | i | . | i | i

Screening data deposited in PubChem BioAssay by Johns Hopkins Ion Channel Center.
